Assays:
[1] = Phase 1 safety monitoring of PX-866 with docetaxel; format: in vivo, human
Method in brief: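 Open-label dose escalation in cohorts of 6–9 patients at 4, 6 or 8 mg oral daily test compound plus docetaxel 75 mg m−2 IV every 21 days, with dexamethasone premedication. All patients receiving ≥1 dose had vital signs, labs and exams; AEs were graded by NCI CTCAE v4.02. DLTs included related grade ≥3 events, febrile grade 3/4 neutropenia, platelets <25 000 per μl and ANC <500 per μl for >7 days.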

[2] = Docetaxel plasma pharmacokinetics in patients; format: in vivo; settings: human
[3] = tested on: NSCLC; settings: ref Roberts et al, 2004, Horstmann et al, 2005, Schuette et al; cited from earlier work
[4] = plasma, intravenous, 75 mg m^-2

SMILES: CC(=O)O[C@@]12CO[C@@H]1C[C@H](O)[C@@]1(C)C(=O)[C@H](O)C3=C(C)[C@@H](OC(=O)[C@H](O)[C@@H](NC(=O)OC(C)(C)C)c4ccccc4)C[C@@](O)([C@@H](OC(=O)c4ccccc4)[C@H]21)C3(C)C [docetaxel]
- patients requiring docetaxel dose reduction ([1]; 18 out of 43): 42%
- SAE related to docetaxel: ataxia ([1]; PX-866 with docetaxel): 1 N
- SAE related to docetaxel: febrile neutropenia ([1]; PX-866 with docetaxel): 1 N
- SAE related to docetaxel: mental status changes ([1]; PX-866 with docetaxel): 1 N
- SAE related to docetaxel: nausea ([1]; PX-866 with docetaxel): 2 N
- SAE related to docetaxel: pneumonia ([1]; PX-866 with docetaxel): 1 N
- SAE related to docetaxel: vomiting ([1]; PX-866 with docetaxel): 3 N
- gastrointestinal disorders, docetaxel-related ([1]; PX-866 with docetaxel, 43 patients): 79.1%
- Grade 3/4 AE related to docetaxel: anaemia ([1]; PX-866 with docetaxel, N=43): 2 N
- Grade 3/4 AE related to docetaxel: diarrhoea ([1]; PX-866 with docetaxel, N=43): 3 N
- Grade 3/4 AE related to docetaxel: leucopenia ([1]; PX-866 with docetaxel, N=43): 4 N
- Grade 3/4 AE related to docetaxel: nausea ([1]; PX-866 with docetaxel, N=43): 2 N
- Grade 3/4 AE related to docetaxel: vomiting ([1]; PX-866 with docetaxel, N=43): 3 N
- patients in whom docetaxel was discontinued due to toxicity ([1]; after SD or better with combination, continued single-agent PX-866): eight
- patients requiring docetaxel dose reduction due to neutropenia ([1]; of 18 with dose reduction): Fourteen
- exposure in the presence of PX-866 ([2]; in vivo): not affected
- AUC(0-t) ([2]; plasma, intravenous): 851 ng·h/mL
- MRT inf ([2]; plasma, intravenous): 13.9 h
- Tmax ([2]; plasma, intravenous): 11.4 min
- Vd ([2]; plasma, intravenous): 2690 L
- clearance ([2]; plasma, intravenous): 2570 mL/min
- AUC(0-t) [2, 4]: 1200 ng·h/mL
- MRT inf [2, 4]: 15.2 h
- Tmax [2, 4]: 11.4 min
- Vd [2, 4]: 2990 L
- clearance [2, 4]: 2390 mL/min
- AUC(0-inf) ([2]; plasma, intravenous, AUCINF, C2D1 (with PX-866), mean, N=35, plasma): 1110 ng·h/mL
- Cmax ([2]; plasma, intravenous, Cmax, C2D1 (with PX-866), mean, N=35, plasma): 539 ng/mL
- half-life ([2]; plasma, intravenous, Half-life, C2D1 (with PX-866), mean, N=35, plasma): 788 min
- PR rate, second-line docetaxel in NSCLC [3]: 13%
- PR−SD rate, second-line docetaxel in NSCLC [3]: 50%

Reference: article PMC3778312 (British Journal of Cancer, 2013)
